Results: ChEMBL document CHEMBL4393661, “PRODRUGS FOR NITROREDUCTASE BASED CANCER THERAPY- 2: Novel amide/Ntr combinations targeting PC3 cancer cells” (Eur J Med Chem, 2019)

Key:
[1] = molecular target: T1, Putative nitroreductase (Staphylococcus saprophyticus subsp. saprophyticus (strain ATCC 15305 / DSM20229 / NCIMB 8711 / NCTC 7292 / S-41), UniProt Q4A0P1); assay: Substrate activity at Staphylococcus saprophyticus nitroreductase expressed in Escherichia coli assessed as retention time […] at 100 uM by HPLC analysis (0 to 5 mins at 20 % ACN, 15 to 22 min at 80% ACN, 27-32 AT 20% ACN); type: ADME
T1 sequence (Q4A0P1 whole entry): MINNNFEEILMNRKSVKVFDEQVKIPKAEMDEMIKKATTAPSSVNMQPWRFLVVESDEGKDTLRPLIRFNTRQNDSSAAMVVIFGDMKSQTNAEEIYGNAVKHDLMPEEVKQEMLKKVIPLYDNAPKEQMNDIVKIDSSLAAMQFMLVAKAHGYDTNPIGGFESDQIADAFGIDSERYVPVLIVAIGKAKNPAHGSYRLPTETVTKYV

[2] = tested on: PC-3; assay: Cytotoxicity in human PC3 cells assessed as reduction in cell viability at 180 nM measured after 48 hrs by SRB assay; type: cell-based; conditions: pc-3, 48 h, 0.18 µM
Outline: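 They were exposed for 48 h to prodrug alone at 180 nM final, without enzyme or NADH, with 25 mM Tris-HCl as vehicle control. Cells were fixed with 12.5% TCA for 1 h at 4 °C, stained with 0.4% SRB and read at 492 nm as % cell survival, in triplicate.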

[3] = tested on: PC-3; assay: Cytotoxicity against human PC3 cells assessed as reduction in cell viability measured after 48 hrs in presence of Staphylococcus saprophyticus nitroreductase and NADH by SRB assay; type: cell-based; conditions: PC-3, 48 h
Outline: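 Prodrug at 180, 18 or 1.8 nM was premixed with Ssap-NtrB (31 µg/mL final) and NADH (600 µM final; 900 µM for CB1954) in 25 mM Tris-HCl pH 7.5, then added for 48 h under aerobic conditions. Cells were fixed with 12.5% TCA, stained with SRB and read at 492 nm, in triplicate.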

[4] = Cytotoxicity against human Hep3B cells assessed as cell viability at 9 to 150 uM measured after 48 hrs by MTT assay relative to control; type: cell-based, Hep 3B2; conditions: read-out: Activity
Outline: (§1)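 Hep3B and HUVEC cells were grown in high-glucose medium with 10% heat-inactivated FBS and 2 mM glutamine at 37 °C in 5% CO2. Cells were seeded at 5x10^4 per well and left 24 h to attach. They were then exposed for 48 h to 150, 75, 39, 19 and 9 µM, with 1% DMSO as vehicle control. Viability was read by MTT at 550 nm as (OD sample/OD control)×100.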

[5] = Cytotoxicity against human HUVEC cells assessed as cell viability at 9 to 150 uM measured after 48 hrs by MTT assay relative to control; type: cell-based; conditions: read-out: Activity; outline: as §1
[6] = Cytotoxicity against human PC3 cells assessed as cell viability at 9 to 150 uM measured after 48 hrs by MTT assay relative to control; type: cell-based, PC-3; conditions: read-out: Activity
Outline: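 They were treated for 48 h at 9, 18, 39, 78 and 150 µM, with 1% DMSO as vehicle control. Viability was read by MTT at 550 nm.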

[7] = molecular target: T1, Putative nitroreductase; assay: Substrate activity at Staphylococcus saprophyticus nitroreductase expressed in Escherichia coli assessed as retention time in the presence of NADPH at 100 uM by HPLC analysis (0 to 5 mins at 20% ACN, 25 to 35 min at 80% ACN, 40 to 45 min at 20% ACN); type: ADME
[8] = molecular target: T2, Staphylococcus saprophyticus nitroreductase (Staphylococcus saprophyticus subsp. saprophyticus (strain ATCC 15305 / DSM20229 / NCIMB 8711 / NCTC 7292 / S-41), UniProt Q4A0P1); assay: Substrate activity at Staphylococcus saprophyticus nitroreductase expressed in Escherichia coli assessed as half life […] at 100 uM by HPLC analysis (0 to 5 mins at 20% ACN, 25 to 35 min at 80% ACN, 40 to 45 min at 20% ACN); type: ADME
T2 sequence (Q4A0P1 whole entry): T1 sequence (Q4A0P1 whole entry)

[9] = molecular target: T1, Putative nitroreductase; assay: (§2) Prodrug conversion assessed Staphylococcus saprophyticus nitroreductase expressed in Escherichia coli-mediated N,N'-(cyclohexane-1,4-diyl)bis(4-aminobenzamide) formation by measuring retention time at 100 uM incubated for 15 mins in presence of FDH cofactor regeneration system by HPLC analysis; type: ADME; conditions: 0.25 h
Outline: (§3)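 This was a coupled regeneration reaction: 100 µM substrate in Tris/Cl pH 7.5 with 5–15% DMSO, plus 100 µM NADH, 10 µM NAD+, 0.1 mg/mL BSA, 200 µM sodium formate, 30 µg/mL Ssap-NtrB and 30 µg/mL Candida methylica FDH, at 25 °C. Aliquots were taken over time, quenched 1:1 with cold acetonitrile and analysed by C18 HPLC using program II (20→80→20% ACN). Peak areas were read at 254 and 340 nm.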

[10] = molecular target: T1, Putative nitroreductase; assay: as §2, with “4-amino-N-(4-(4-(hydroxyamino)benzamido)cyclohexyl)benzamide” for “N,N'-(cyclohexane-1,4-diyl)bis(4-aminobenzamide)”; type: ADME; conditions: 0.25 h; outline: as §3
[11] = molecular target: T1, Putative nitroreductase; assay: as §2, with “N,N'-(cyclohexane-1,4-diyl)bis(4-(hydroxyamino)benzamide)” for “N,N'-(cyclohexane-1,4-diyl)bis(4-aminobenzamide)”; type: ADME; conditions: 0.25 h; outline: as §3
[12] = molecular target: T1, Putative nitroreductase; assay: as §2, with “time of metabolite” for “time”; type: ADME; conditions: 0.25 h; outline: as §3
[13] = molecular target: T1, Putative nitroreductase; assay: Prodrug conversion assessed Staphylococcus saprophyticus nitroreductase expressed in Escherichia coli-mediated N,N'-(cyclohexane-1,4-diyl)bis(4-aminobenzamide) formation at 100 uM incubated for 15 mins by HPLC analysis; type: ADME; conditions: 0.25 h
[14] = molecular target: T1, Putative nitroreductase; assay: Prodrug conversion assessed Staphylococcus saprophyticus nitroreductase expressed in Escherichia coli-mediated 4-amino-N-(4-(4-(hydroxyamino)benzamido)cyclohexyl)benzamide formation at 100 uM incubated for 15 mins by HPLC analysis; type: ADME; conditions: 0.25 h
[15] = molecular target: T1, Putative nitroreductase; assay: Prodrug conversion assessed Staphylococcus saprophyticus nitroreductase expressed in Escherichia coli-mediated N,N'-(cyclohexane-1,4-diyl)bis(4-(hydroxyamino)benzamide) formation at 100 uM incubated for 15 mins by HPLC analysis; type: ADME; conditions: 0.25 h
[16] = molecular target: T1, Putative nitroreductase; assay: Prodrug conversion assessed Staphylococcus saprophyticus nitroreductase expressed in Escherichia coli-mediated 4-(hydroxyamino)-N-(4-(4-nitrobenzamido)cyclohexyl)benzamide formation at 100 uM incubated for 15 mins by HPLC analysis; type: ADME; conditions: 0.25 h
[17] = Solubility of the compound in 15% DMSO; type: physicochemical
[18] = molecular target: T2, Staphylococcus saprophyticus nitroreductase; assay: Substrate activity at Staphylococcus saprophyticus nitroreductase expressed in Escherichia coli assessed as half life […] at 100 uM by HPLC analysis (0 to 5 mins at 20 % ACN, 15 to 22 min at 80% ACN, 27-32 AT 20% ACN); type: ADME
[19] = molecular target: T1, Putative nitroreductase; assay: Prodrug conversion assessed Staphylococcus saprophyticus nitroreductase expressed in Escherichia coli-mediated (4-aminophenyl)(piperidin-1-yl)methanone metabolite formation by measuring retention time in presence of FDH cofactor regeneration system at 100 uM by HPLC analysis; type: ADME; outline: as §3
[20] = molecular target: T1, Putative nitroreductase; assay: Prodrug conversion assessed Staphylococcus saprophyticus nitroreductase expressed in Escherichia coli-mediated PP (4-(hydroxyamino)phenyl)(piperidin-1-yl)methanone metabolite formation by measuring retention time in presence of FDH cofactor regeneration system at 100 uM by HPLC analysis; type: ADME; outline: as §3
[21] = molecular target: T1, Putative nitroreductase; assay: Prodrug conversion assessed Staphylococcus saprophyticus nitroreductase expressed in Escherichia coli-mediated PP (4-(hydroxyamino)phenyl)(piperidin-1-yl)methanone metabolite formation by measuring retention time of metabolite at 100 uM incubated for 15 mins by HPLC analysis; type: ADME; conditions: 0.25 h
Outline: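 Recombinant Ssap-NtrB, Ni-column purified, was used at 2.5 µg/mL. Substrate at 100 µM was reacted with 200 µM NADH in 25 mM Tris/Cl pH 7.5 with 10% DMSO at 25 °C for 15 min. The reaction was stopped 1:1 with cold acetonitrile and run on C18 RP-HPLC at 1 mL/min with a 20–80% ACN gradient. Peaks were detected at 254 and 340 nm.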

[22] = molecular target: T3, Escherichia coli nitroreductase nfsB (oxygen-insensitive NAD(P)H nitroreductase) (Escherichia coli K-12, UniProt P38489); assay: Substrate activity at Escherichia coli nitroreductase nfsB assessed as Km using NADH as cofactor in Tris-Cl buffer at pH 7.5 by spectrophotometric method; type: ADME
T3 sequence (P38489 whole entry): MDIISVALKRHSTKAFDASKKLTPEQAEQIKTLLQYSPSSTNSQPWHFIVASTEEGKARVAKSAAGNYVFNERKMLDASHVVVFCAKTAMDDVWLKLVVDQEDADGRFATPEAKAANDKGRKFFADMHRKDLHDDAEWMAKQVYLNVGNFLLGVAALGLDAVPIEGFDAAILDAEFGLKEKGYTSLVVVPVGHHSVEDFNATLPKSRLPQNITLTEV

[23] = molecular target: T4, Oxygen-insensitive NAD(P)H nitroreductase (Escherichia coli K-12, UniProt P38489); assay: Substrate activity at Escherichia coli nitroreductase nfsB assessed as ratio of Kcat/Km using NADH as cofactor in Tris-Cl buffer at pH 7.5 by spectrophotometric method; type: ADME
T4 sequence (P38489 whole entry): T3 sequence (P38489 whole entry)

[24] = molecular target: T1, Putative nitroreductase; assay: Substrate activity at Staphylococcus saprophyticus nitroreductase assessed as Kcat using NADPH as cofactor in presence of Tris-Cl buffer at pH 7.5 by spectrophotometric method; type: ADME
Outline: (§4)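 Michaelis–Menten parameters for recombinant Ssap-NtrB were measured spectrophotometrically at 25 °C in 25 mM Tris-Cl buffer pH 7.5 containing 5% DMSO as cosolvent.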

[25] = molecular target: T2, Staphylococcus saprophyticus nitroreductase; assay: Substrate activity at Staphylococcus saprophyticus nitroreductase assessed as Km using NADPH as cofactor in presence of Tris-Cl buffer at pH 7.5 by spectrophotometric method; type: ADME; outline: as §4
[26] = molecular target: T1, Putative nitroreductase; assay: Substrate activity at Staphylococcus saprophyticus nitroreductase assessed as ratio of Kcat/Km using NADPH as cofactor in presence of Tris-Cl buffer at pH 7.5 by spectrophotometric method; type: ADME; outline: as §4
[27] = molecular target: T4, Oxygen-insensitive NAD(P)H nitroreductase; assay: Substrate activity at Escherichia coli nitroreductase nfsB assessed as ratio of Kcat/Km up to 80 mM using NADH as cofactor relative to CB1954/NfsB; type: ADME

SMILES | Retention_time [1] [min] | Activity [2] | IC50 [3] [nM] | viability at 48 h, up to 150 µM [4] [%] | viability at 48 h, up to 150 µM [5] [%] | viability at 48 h, up to 150 µM [6] [%] | Retention_time [7] [min] | half-life at 100 µM [8] [h] | solubility [17] | also measured
O=C(NC1CCC(NC(=O)c2ccc([N+](=O)[O-])cc2)CC1)c1ccc([N+](=O)[O-])cc1 (stereo unspecified) | 19.96 | Non-Toxic | 1.79 | > 80 | > 80 | > 80 | 19.2 | < 1.5 | Soluble | Retention_time [9]: 13.48 min; Retention_time [10]: 13.48 min; Retention_time [11]: 13.48 min; Retention_time [12]: 13.48 min; Drug metabolism [13]: Metabolite_Notdetected; Drug metabolism [14]: Metabolite_Notdetected; Drug metabolism [15]: Metabolite_Notdetected; Drug metabolism [16]: Metabolite_Detected
O=C(c1ccc([N+](=O)[O-])cc1)N1CCCCC1 | 18.22 | Non-Toxic | 1.81 | > 80 | > 80 | > 80 | 17.81 | < 0.02 | Soluble | half-life [18]: < 1.5 h; Retention_time [19]: 22.3 min; Retention_time [20]: 14 min; Retention_time [21]: 15.99 min
NC(=O)c1cc(N(CCCl)CCCl)c([N+](=O)[O-])cc1[N+](=O)[O-] |  |  |  |  |  |  |  |  |  | Km [22]: 2500 µM; Kcat/Km [23]: 10560 M⁻¹ s⁻¹; Kcat [24]: 0.8 s⁻¹; Km [25]: 82.4 µM; Kcat/Km [26]: 9350 M⁻¹ s⁻¹; fold change (FC) [27]: 1.89
